Activity calls are given as the source filed them. Unless noted, no cut-off for these calls is given here.
How the values were obtained:
[1] = target: T1, P2X purinoceptor 7 (Homo sapiens) (UniProt Q99572); test: Inhibition of human P2X7 expressed in human HEK293 cells assessed as reduction in BzATP-stimulated TO-PRO-3 incorporation at 10 uM preincubated with compound and TO-PRO-3 for 15 mins prior to BzATP addition and measured after 1 hr by Fluo-3AM dye based flow cytometry relative to control; format: cell-based
T1 sequence (whole entry): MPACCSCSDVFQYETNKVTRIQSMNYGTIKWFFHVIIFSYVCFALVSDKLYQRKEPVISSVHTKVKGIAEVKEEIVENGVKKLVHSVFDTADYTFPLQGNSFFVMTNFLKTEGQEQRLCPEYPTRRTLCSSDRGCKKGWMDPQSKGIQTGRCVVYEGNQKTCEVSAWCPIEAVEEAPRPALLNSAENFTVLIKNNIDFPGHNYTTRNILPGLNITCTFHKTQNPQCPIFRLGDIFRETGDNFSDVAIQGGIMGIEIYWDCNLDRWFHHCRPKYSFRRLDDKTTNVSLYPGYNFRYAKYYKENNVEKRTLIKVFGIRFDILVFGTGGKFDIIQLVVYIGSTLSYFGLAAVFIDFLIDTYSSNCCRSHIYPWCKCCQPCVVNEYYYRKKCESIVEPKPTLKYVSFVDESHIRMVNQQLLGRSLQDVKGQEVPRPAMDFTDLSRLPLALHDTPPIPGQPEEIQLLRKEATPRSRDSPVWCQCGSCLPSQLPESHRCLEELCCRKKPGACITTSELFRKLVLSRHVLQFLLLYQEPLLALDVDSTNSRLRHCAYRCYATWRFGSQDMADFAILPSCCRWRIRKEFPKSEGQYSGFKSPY
Method in brief: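 HEK-293 cells overexpressing human P2RX7 loaded with Fluo-3 AM, then incubated with TO-PRO-3 (large pore uptake) and propidium iodide (viability) plus compound (10⁻⁵ M single point) for 15 min before BzATP 100 µM. After 1 h, flow cytometry; percentage of Fluo-3/TO-PRO-3 double-positive cells calculated. Mean of n ≥ 2 with positive control.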

[2] = target: T1, P2X purinoceptor 7 (Homo sapiens); test: Antagonist activity at P2X7R in human THP1 cells assessed as inhibition of LPS and BzATP-induced ROS production at 10^-5 mol/L pretreated with compound followed by LPS/BzATP addition and measured up to 5 hrs by kinetic chemiluminescence based fluorometric analysis; format: cell-based; conditions: THP-1
Method in brief: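 PMA-differentiated THP-1 macrophages (10^5 cells) in RPMI 1640 + 10% FBS pretreated with antagonist at 10^-5 mol/L, then LPS 10 μmol/L plus BzATP 70 μmol/L at 37 °C, 5% CO2; horseradish peroxidase (50 μg/mL) and luminol (50 μM) mixture added, chemiluminescence read on a fluorometer; cell-free H2O2 serves as positive control.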

[3] = target: T1, P2X purinoceptor 7 (Homo sapiens); test: Antagonist activity at P2X7 receptor in human THP-1 cells assessed as inhibition of LPS and BzATP-induced IL-1beta production at 10^-6 mol/L pretreated with compound followed by LPS/BzATP addition and measured after 2 to 6 hrs by ELISA; format: cell-based; conditions: TDE = time-dependent effect
Method in brief: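 PMA (100nM)-differentiated THP-1 macrophages (RPMI 1640, 10% FCS), 10^6 cells, pretreated with antagonist at […], then challenged with LPS 10 μmol/L and BzATP 70 μmol/L at 37 °C, 5% CO2; IL1β measured by ELISA, including the 6 h point; mean ± SD, P<0.05 significant.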

[4] = target: T1, P2X purinoceptor 7 (Homo sapiens); test: Antagonist activity at P2X7 receptor in human THP-1 cells assessed as inhibition of LPS and BzATP-induced IL-1beta production at 10^-5 mol/L pretreated with compound followed by LPS/BzATP addition and measured after 2 to 6 hrs by ELISA; format: cell-based
Method in brief: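 THP-1 monocytes grown in RPMI 1640 + 10% FCS, differentiated to macrophages with PMA (100nM); 10^6 cells pretreated with antagonist at 10^-5 mol/L, then exposed to LPS 10 μmol/L plus BzATP 70 μmol/L at 37 °C, 5% CO2; IL1β quantified by ELISA in samples at 2, 4 and 6 h; mean ± SD, significance P<0.05.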

P2X purinoceptor 7 = target: T2, P2X purinoceptor 7 (Homo sapiens, UniProt Q99572); test: Displacement of [3H]-A804598 from human P2X7 expressed in human HEK293 cell membrane incubated for 1 hr by microplate scintillation counting method; format: cell membranes
T2 sequence (Q99572 whole entry): T1 sequence (whole entry)

[5] = Solubility of compound in saline at 1mg/ml; format: physicochemical; conditions: buffer
[6] = Metabolic stability in human liver microsomes assessed as intrinsic clearance at 0.2 mg/ml incubated for 60 mins by UPLC/MS-MS analysis; format: ADME, Microsome; conditions: read-out: CLH
[7] = Metabolic stability in human liver microsomes assessed as half life at 0.2 mg/ml incubated for 60 mins by UPLC/MS-MS analysis; format: ADME, Microsome
[8] = Drug metabolism in mouse measured after 40 mins; format: ADME; conditions: read-out: Drug metabolism
[9] = Metabolic stability in human hepatocytes; format: ADME, cell-based, Hepatocyte
HEK293 = test: Cytotoxicity against human HEK293 cells assessed as reduction in cell viability at 10^-5 mol/L incubated for 72 hrs; format: cell-based; conditions: hek293, 72 h, 10 µM
Method in brief: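 Wild-type and P2RX7-transfected HEK293 cells exposed to compound for 72 hours; viability compared against untreated control.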

[10] = target: T3, P2X purinoceptor 1 (Homo sapiens) (UniProt P51575); test: Antagonist activity at P2X1 receptor in human platelet assessed as inhibition of thrombin-induced platelet aggregation at 10 '-5 to 10^-6 mol/L pretreated with compound and LPS/BzATP for 10 mins followed by thrombin addition and measured for 8 mins by aggregometry analysis; format: cell-based
T3 sequence (whole entry): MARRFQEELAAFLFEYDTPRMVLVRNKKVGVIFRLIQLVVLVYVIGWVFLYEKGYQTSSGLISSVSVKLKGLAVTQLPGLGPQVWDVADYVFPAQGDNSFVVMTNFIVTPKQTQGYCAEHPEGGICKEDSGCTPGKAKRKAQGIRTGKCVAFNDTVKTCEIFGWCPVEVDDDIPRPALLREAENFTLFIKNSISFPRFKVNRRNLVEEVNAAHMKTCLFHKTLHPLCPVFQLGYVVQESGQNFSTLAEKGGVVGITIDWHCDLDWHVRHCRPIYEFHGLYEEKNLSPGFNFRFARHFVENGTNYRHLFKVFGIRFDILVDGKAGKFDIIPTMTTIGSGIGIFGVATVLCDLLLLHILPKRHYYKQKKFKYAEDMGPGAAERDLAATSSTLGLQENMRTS

SMILES: O=C(NCCc1ccc(Cl)cc1Cl)[C@@H]1CCC(=O)N1c1ccccc1
- inhibition [1]: 0%

SMILES: O=C(NCc1ccccc1Cl)[C@@H]1CCC(=O)N1Cc1ccccc1Cl
- inhibition [1]: 0%

SMILES: CN1C(=O)CC[C@H]1C(=O)NCc1cccc(C(F)(F)F)c1Cl [GSK1482160]
- inhibition [2]: Active
- inhibition [3]: Tde
- inhibition [4]: Active
- IC50 (P2X purinoceptor 7): 332 nM
- Ki (P2X purinoceptor 7): 68 nM
- inhibition [1]: 98%
- solubility [5]: Insoluble
- microsomal CLint [6]: 2.8 µL/min/mg
- half-life [7]: 800 min
- metabolised at 40 min [8]: 4.4%
- Stability [9]: Stable

SMILES: O=C(NCc1ccccc1Cl)[C@@H]1CCC(=O)N1Cc1ccc(Cl)cc1
- inhibition [1]: 0%

SMILES: O=C(NCc1ccc(Cl)cc1Cl)[C@@H]1CCC(=O)N1Cc1ccc(Cl)cc1
- inhibition [1]: 0%

SMILES: CCCCCCN1C(=O)[C@@H]2CCC(=O)N2C1N(C)C (some centres undefined)
- inhibition [1]: 0%

SMILES: CN(C)/C=C1\C[C@H]2C(=O)N(Cc3ccc(Cl)cc3Cl)C(N(C)C)N2C1=O (some centres undefined)
- inhibition [1]: 24%

SMILES: CN(C)/C=C1\C[C@H]2C(=O)N(/C(=C/N(C)C)c3ccncc3)C(N(C)C)N2C1=O (some centres undefined)
- inhibition [1]: 0%

SMILES: COc1ccc(CNC(=O)[C@@H]2CCC(=O)N2Cc2ccc(Cl)cc2Cl)c(OC)c1
- inhibition [1]: 0%

SMILES: COc1ccc(N2C(=O)CC[C@H]2C(=O)NCc2ccc(Cl)cc2Cl)cc1
- inhibition [1]: 0%

SMILES: O=C(NCc1ccc(Cl)cc1Cl)[C@@H]1COC(=O)N1c1cccs1
- inhibition [2]: Active
- inhibition [3]: Tde
- inhibition [4]: Active
- IC50 (P2X purinoceptor 7): 15100 nM
- Ki (P2X purinoceptor 7): 3110 nM
- inhibition [1]: 80%
- Activity (HEK293): Non-Toxic
- Activity [10]: inactive
- solubility [5]: Insoluble
- microsomal CLint [6]: 663 µL/min/mg
- half-life [7]: 1.4 min
- metabolised at 40 min [8]: 100%

SMILES: O=C(NCc1ccc(Cl)cc1Cl)[C@@H]1CCC(=O)N1C(c1ccc(Cl)cc1)c1ccc(Cl)cc1
- inhibition [1]: 0%

SMILES: CN1CCN(/C=C2\C[C@@H](C(=O)NCc3ccc(Cl)cc3Cl)N(c3cccs3)C2=O)CC1
- inhibition [1]: 49%

SMILES: O=C(NCc1ccccc1Cl)[C@@H]1CCC(=O)N1c1ccccc1
- inhibition [1]: 0%

SMILES: COc1ccc(CN2C(=O)CC[C@H]2C(=O)NCCc2ccccc2)cc1
- inhibition [1]: 0%

SMILES: COC(=O)[C@@H]1C/C(=C\NCc2ccc(Cl)cc2Cl)C(=O)N1C(=O)OC
- inhibition [1]: 99%

SMILES: O=C(NCc1ccc(Cl)cc1Cl)[C@@H]1CCC(=O)N1c1cscn1
- inhibition [2]: Active
- inhibition [3]: Tde
- inhibition [4]: Active
- IC50 (P2X purinoceptor 7): 384 nM
- Ki (P2X purinoceptor 7): 78 nM
- inhibition [1]: 98%
- Activity (HEK293): Non-Toxic
- Activity [10]: inactive
- solubility [5]: Insoluble
- microsomal CLint [6]: 379 µL/min/mg
- half-life [7]: 4.8 min
- metabolised at 40 min [8]: 98%
- Stability [9]: Unstable

SMILES: CCCCCCN1C(=O)[C@@H]2C/C(=C\N(C)C)C(=O)N2C1N(C)C (some centres undefined)
- inhibition [1]: 0%

SMILES: COc1cc(CNC(=O)[C@@H]2CCC(=O)N2)cc(OC)c1OC
- inhibition [1]: inactive

SMILES: O=C(NCC1CCCCC1)[C@@H]1CCC(=O)N1c1ccccc1
- inhibition [1]: 0%

SMILES: O=C(NCCc1ccccc1)[C@@H]1CCC(=O)N1Cc1ccc(Cl)cc1Cl
- inhibition [1]: 0%

SMILES: O=C(NCc1ccc(Cl)cc1Cl)[C@@H]1CCC(=O)N1c1ccc(Cl)cc1
- inhibition [1]: 0%

SMILES: O=C1N[C@H](C(=O)NCc2ccc(Cl)cc2Cl)C/C1=C/NCc1ccc(Cl)cc1Cl
- inhibition [1]: 0%

SMILES: O=C(NCc1ccc(Cl)cc1Cl)[C@@H]1CCC(=O)N1Cc1ccccc1
- inhibition [1]: 100%

SMILES: C[n+]1ccccc1C(=O)NCc1ccc(Cl)cc1Cl.[I-]
- inhibition [1]: 0%

SMILES: CN(C)C(=O)[C@@H]1CCC(=O)N1
- inhibition [1]: inactive

SMILES: O=C(NCc1ccc(Cl)cc1Cl)[C@@H]1CCC(=O)N1c1ccccc1
- inhibition [1]: 50%
- Stability [9]: Unstable

SMILES: O=C(Nc1ccc(Cl)cc1Cl)[C@@H]1CCC(=O)N1Cc1ccccc1Cl
- inhibition [1]: 0%

SMILES: O=C1N[C@H](C(=O)NCc2ccc(Cl)cc2Cl)C/C1=C\N1CCOCC1
- inhibition [1]: 56%

SMILES: COc1ccc(CN2C(=O)[C@@H]3C/C(=C\N(C)C)C(=O)N3C2N(C)C)c(OC)c1 (some centres undefined)
- inhibition [1]: 0%

SMILES: O=C(NCc1ccc(Cl)cc1Cl)[C@@H]1CCC(=O)N1c1nccs1
- inhibition [2]: Active
- inhibition [3]: Tde
- inhibition [4]: Active
- IC50 (P2X purinoceptor 7): 2380 nM
- Ki (P2X purinoceptor 7): 489 nM
- inhibition [1]: 83%
- Activity (HEK293): Non-Toxic
- Activity [10]: inactive
- solubility [5]: Insoluble
- microsomal CLint [6]: 253 µL/min/mg
- half-life [7]: 7.5 min
- metabolised at 40 min [8]: 93%
- Stability [9]: Unstable

SMILES: CN1C(=O)CC[C@H]1C(=O)NCc1cc(C(F)(F)F)ccc1Cl
- inhibition [1]: 0%

SMILES: COc1ccc(N2C(=O)[C@@H]3C/C(=C\N(C)C)C(=O)N3C2N(C)C)cc1 (some centres undefined)
- inhibition [1]: 0%

SMILES: COc1ccc(NC(=O)[C@@H]2CCC(=O)N2)cc1OC
- inhibition [1]: inactive

SMILES: O=C(NCc1ccccc1Cl)[C@@H]1CCC(=O)N1Cc1ccccc1
- inhibition [1]: 0%

SMILES: O=C(NCc1ccc(Cl)cc1Cl)[C@@H]1CCC(=O)N1C(c1ccccc1)c1ccccc1
- inhibition [1]: 0%

SMILES: COc1ccc(NC(=O)[C@@H]2C/C(=C\N(C)C)C(=O)N2)cc1
- inhibition [1]: 0%

SMILES: Cc1ccc(NC(=O)[C@@H]2CCC(=O)N2c2ccccc2)cc1
- inhibition [1]: 0%

SMILES: O=C1N[C@H](C(=O)NCc2ccc(Cl)cc2Cl)C/C1=N\O (stereo in doubt)
- inhibition [1]: 52%

SMILES: N#Cc1ccc(N2C(=O)CC[C@H]2C(=O)NCc2ccc(Cl)cc2Cl)cc1
- inhibition [1]: 0%

SMILES: O=C(NCc1ccc(Cl)cc1Cl)[C@@H]1CCC(=O)N1c1ccc(Cl)cc1Cl
- inhibition [1]: 0%

SMILES: O=C(NCc1ccccc1)[C@@H]1CCC(=O)N1Cc1ccc(Cl)cc1Cl
- inhibition [1]: 0%

SMILES: CN(Cc1ccccc1)C(=O)[C@@H]1CCC(=O)N1Cc1ccc(Cl)cc1Cl
- inhibition [1]: 0%
